SKN-1 inh: blocks SKN-1 activity in C. elegans. AID 624304. inhibition, % at 21.8 µM. actives 0.49% (n = 360,000). C. elegans VP596 Pgst-4::GFP/RFP ratio, acrylamide-induced, 24 h;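 active = interference check ratio from 0.5 to 1.5 plus GFP to RFP signal ratio inhibition reaching or exceeding a fixed threshold, cut at about 30% in these data, passing the limit was not always enough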
PABP1 MLLE inh: inhibitors of microRNA-mediated deadenylation, human PABP1 MLLE binding | P11940 | GST-MLLE / FITC-PAM2 fluorescence polarization | inhibition, % at 20 µM | actives 0.36% (n = 360,000) | AID 588489; in the data active = inhibition above about 35%, passing the limit was not always enough;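 also: plate controls were DMSO wells with GST-MLLE for no effect and wells lacking GST-MLLE protein for full effect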
Target sequence (P11940 whole entry, looked up): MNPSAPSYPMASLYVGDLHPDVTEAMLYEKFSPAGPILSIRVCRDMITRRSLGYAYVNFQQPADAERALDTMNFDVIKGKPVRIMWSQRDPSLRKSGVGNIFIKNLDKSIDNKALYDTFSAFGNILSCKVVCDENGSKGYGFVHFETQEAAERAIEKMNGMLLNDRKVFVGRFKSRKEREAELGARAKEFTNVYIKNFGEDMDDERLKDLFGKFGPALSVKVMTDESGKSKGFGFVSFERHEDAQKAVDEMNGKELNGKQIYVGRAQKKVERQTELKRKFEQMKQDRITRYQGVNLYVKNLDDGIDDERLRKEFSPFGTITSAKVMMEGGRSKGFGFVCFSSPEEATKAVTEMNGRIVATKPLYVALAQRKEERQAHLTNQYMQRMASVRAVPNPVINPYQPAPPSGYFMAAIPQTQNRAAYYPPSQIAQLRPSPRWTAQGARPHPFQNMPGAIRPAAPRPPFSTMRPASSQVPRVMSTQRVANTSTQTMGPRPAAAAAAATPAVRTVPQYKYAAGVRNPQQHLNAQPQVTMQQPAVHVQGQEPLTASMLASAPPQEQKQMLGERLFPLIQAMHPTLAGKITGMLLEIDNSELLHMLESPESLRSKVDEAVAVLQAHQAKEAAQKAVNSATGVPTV
MT1-MMP act inh: inhibitors of human MT1-MMP activation; HT1080 RFP-PRO-GFP cells, GFP/RFP ratio fluorescence, overnight; percent of plate control window, DMSO zero; GFP/RFP ratio change, % at 20 µM; AID 651647; actives 0.061% (n = 360,000);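 active = GFP/RFP ratio change of at least 30% with cell ATP level not reduced by more than half and red fluorescence within 50% of control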
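Assay system: HT1080 cells carrying an RFP-PRO-GFP reporter | Dosing: Single dose of 20 µM compound, 1% DMSO final | Incubation: Cells overnight before dosing, compound overnight, 37 °C, 5% CO2 | Evaluation: GFP/RFP fluorescence ratio | Control set: DMSO and RFP-L50D-GFP cell wells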
eIF4H inh: inhibitors of RNA binding by human eIF4H; eIF4H fluorescence polarization binding assay; actives 0.94% (n = 290,000); inhibition, % at 35 µM;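 also: calls also rest on retests at 20 µM and on dose response follow-up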
PABP polyA inh: blocks human PABP binding to poly(A) RNA; fluorescence polarization; calls only at 35 µM; actives 1% (n = 290,000);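 also: calls also rest on retests at 20 µM and on dose response follow-up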
* hit, by the source's call; i = inactive; ? = inconclusive; · = not tested or not shown; + = active, no number. The list is not random: actives were taken first. Their share in the collection is about 1.8%. Unless noted, no rule for the calls is given here.

SMILES	SKN-1 inh	PABP1 MLLE inh	MT1-MMP act inh	eIF4H inh	PABP polyA inh
O=C(O)CSc1nc2ccccc2o1	-1	9	2	0	i
COc1ccccc1C(=O)C(=O)c1ccccc1OC	7	7	1	·	·
Cc1cccc(NC(=O)CN2C(=O)S/C(=C\c3cccn3-c3cccc(C(=O)O)c3)C2=O)c1	10	-1	1	71	i
COc1cc(-c2c(C(C)=O)c(C)nc3c2C(=O)c2ccccc2-3)cc(OC)c1OC	5	-4	-3	7	i
c1ccc(CCNc2nc3ccccc3n3nnnc23)cc1	2	5	-5	9	i
Cn1nc2c(c1C(=O)O)CCCC2	-2	-3	-4	102*	+
COc1cccc(-n2c(=S)sc3c(=O)n(-c4ccccc4OC)c(=S)[nH]c32)c1	1	41*	-1	-3	i
CSc1nc(SCC(=O)O)c2sc3nc(-c4ccccc4)c4c(c3c2n1)CCC4	-6	10	3	71*	+
Cc1cc(C(=O)OCC(=O)N2CC(=O)Nc3ccccc32)c(C)n1-c1ccccc1	12	4	-3	3.7*	+
COc1ccc(/C=N/N=C2/SCC(=O)N2Cc2ccccc2)cc1	-10	4	1	-7	i
O=C(NC(=S)Nc1ccc2oc(=O)ccc2c1)c1ccco1	0	43*	5	-10	i
COC(=O)/C(C(C)=O)=C(/C=C/C=C/N(C)C)N(C)C	7	19	-3	80*	+
CCOc1c(C)cnc2c1c(=O)n(CC(=O)NCC1CCCO1)c(=O)n2C (stereo unspecified)	17	0	0	·	·
O=C(Nc1ccc2c(c1)CN(Cc1ccco1)CC2)C1CCCO1 (stereo unspecified)	37*	-5	-6	49	i
CCOC(=O)c1ccccc1NC(=O)N1CCn2c(C)ccc2C1CC (stereo unspecified)	27	5	-24	?	+
O=c1[nH]c(SCc2ccccc2)nc2ccsc12	9	4	-2	0	i
CCOc1cccc(CNc2ccc(O)cc2)c1OCc1ccc(Cl)cc1	16	1	10	34	i
CN(CC(=O)Nc1ccc(F)cc1)C(=O)CN1C(=O)NC2(CCCc3ccccc32)C1=O (stereo unspecified)	14	-20	-2	4	i
COc1ccc(CN2C(=O)CS/C2=N/N=C/c2ccccc2)cc1	53*	5	1	-8	i
COc1cc(OC)cc(C(=O)NC2CCSC2=O)c1 (stereo unspecified)	14	-4	-3	-1	i
CC1CCc2c(sc(NC(=O)CSc3nc(N)cc(=O)[nH]3)c2C(N)=O)C1 (stereo unspecified)	10	-3	2	·	·
O=C(O)c1cccc(S(=O)(=O)Nc2ccc3c(c2)OCO3)c1	10	38*	-1	7	i
CCN(CC)c1nc(NN)nc(Nc2ccc(C)c(Cl)c2)n1	7	11	-8	·	·
Cc1ccc(C(NC(=O)C2CCN(Cc3ccc(Cl)c(Cl)c3)CC2)c2ccccn2)cc1 (stereo unspecified)	31	5	-1	·	·
O=C(Nc1ccc([N+](=O)[O-])cc1)OC1CCS(=O)(=O)C1 (stereo unspecified)	15	·	0	·	·
SMILES	SKN-1 inh	PABP1 MLLE inh	MT1-MMP act inh	eIF4H inh	PABP polyA inh
Cc1cc(C)n(CCCO)c(=O)c1C#N	8	-4	0	-2	i
O=C1c2ccccc2/C(=C\C#Cc2ccccn2)N1c1ccccc1	30	-1	-23	·	·
O=C(NCC1CCCO1)c1cc2nc(-c3ccco3)cc(C(F)(F)Cl)n2n1 (stereo unspecified)	0	8	2	83*	+
Cc1cc(SCc2ccc(Br)cc2)nc(=O)[nH]1	16	6	-2	·	·
N#Cc1ccc(-c2nc3ccc(Br)cn3c2Cc2ccccc2C(F)(F)F)cc1	11	-2	0	·	·
O=C(Nc1nc(-c2ccco2)c(-c2ccco2)s1)C1CC(=O)N(c2ccc3c(c2)OCCO3)C1 (stereo unspecified)	3	-29	-10	84*	+
COc1ccc2c(c1)c1nc3ccccc3nc1n2Cc1ccc(OC(C)C)c(OC)c1	2	-6	-21	78*	+
CN(C)/C=C1/C=C(c2ccccc2)OC1=O	0	6	-5	2	i
O=C(O)/C=C/c1ccc(O)c(O)c1	2	-1	-2	-11	i
Cc1ccccc1-c1nc(S(=O)(=O)c2ccccc2)c(N2CCCC2)o1	3	42*	-4	·	·
CC1=NN(Cc2ccccc2)C(=O)/C1=C\c1ccc(N(C)C)cc1	34*	-25	6	-26	i
S=C(NC1CCCCC1)NN1CCCCCC1	13	-33	-1	·	·
CC(C)(C)S(=O)N1Cc2cc(CO)cc(CCO)c2[C@@H]1CCO (stereo partly specified)	15	20	1	·	·
NNC(=O)c1nc(-c2ccccc2)cc(-c2ccccc2)n1	1	9	-3	-7	i
CCOC(=O)N1CC=C2C(C#N)=C(N)C(C#N)(C#N)[C@H](c3ccc(OCC)c(OCC)c3)[C@H]2C1	-13	-11	-21	15	i
COc1cc(C2C3=C(Nc4nc(N)[nH]c(=O)c42)c2ccccc2C3=O)ccc1O (stereo unspecified)	-1	15	6	93*	+
N#Cc1c(N2CCN(c3ccc(F)cc3)CC2)nc(N)c2c(N)nc3c(c12)CC(=O)N3C1CC1	9	-29	1	?	+
O=C(O)c1ccc2ccc3ccccc3c2c1	41*	4	-1	·	·
COc1ccc(C(O)CNc2ccc(C)cc2)cc1 (stereo unspecified)	36*	7	3	-7	i
O=C(N/N=C/c1ccccc1O)C1(O)c2ccccc2-c2ccccc21	5	3	0	+	+
Oc1c(Br)cc(Br)c(/C=N/n2c(-c3ccccc3)n[nH]c2=S)c1Br	-11	14	1	44*	+
COCc1ccc(-c2c(-c3cc(OC)cc(OC)c3)oc(=O)c3cc(OC)c(OC)cc23)cc1	21	-6	1	·	·
Cc1cccc(NC(=O)/C=C/c2ccc([N+](=O)[O-])s2)c1	-6	-20	-177	-5	i
CCOC(=O)c1sc(=S)n(C)c1NC(=O)c1ccccc1Cl	-6	43*	0	1	i
COCCOC(=O)c1[nH]c2c(c1C)C(=O)CC(c1ccco1)C2 (stereo unspecified)	17	7	8	84*	i
Oc1ccc(Br)cc1C=Nc1cccn2cc(-c3ccccc3)nc12	8	40*	-5	-8	i
COc1ccccc1CNC(=O)COC(=O)c1cc(-c2ccco2)nc2ccccc12	14	-12	-18	90*	+
COCCNC(=O)CSc1nc2ccccc2c(=O)n1-c1cccc(OC)c1	-9	-2	4	-7	i
